Measurements published in paper PMC11610768 (The AAPS journal, 2023).
Where two headings read alike, the source gives them in different places.

Key:
cyclin D1 in A2780 cells = assay: Concentration-dependent changes in cyclin D1 in A2780 cells; format: cell-based, human; details: 24 h exposure, 1-15 µM, ELISA
In short: (§1)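 Cells grown in RPMI 1640 with 10% FBS and 1% antibiotic-antimycotic, seeded overnight at 37°C, 5% CO2, then exposed to test compound (DMSO) at 0–15 µM for 24 h. SKOV3 only: 2–24 h time course at 2.5 and 10 µM, and washout after 24 h at 10 µM with recovery at 4, 8, 24 h. Cyclin D1 measured by sandwich ELISA (5 µg protein, duplicates, OD 450 nm) and by western blot (20 µg lysate, β-actin reprobe).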

cyclin D1 in SKOV3 cells = assay: Concentration- and time-dependent changes in cyclin D1 in SKOV3 cells; format: cell-based, human
In short: as §1

mortalin = assay: Western blot of total mortalin in ovarian cancer cells; format: cell-based, human
[1] = format: in vivo, mice
In short: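 Tumour-bearing nude mice (intraperitoneal SKOV3) received 60 mg/kg oral daily for 7 days in 30% Kolliphor HS 15. Saphenous blood was taken at 1, 4, 6, 8, 12 h after the first dose and at troughs 24–144 h, with 3 mice per point in rotating subgroups. Tissues were taken after the last dose. For HPLC-UV, plasma or tissue homogenate (3 mL/g phosphate buffer, pH 7.4) plus internal standard underwent acetonitrile precipitation, centrifugation and filtration. LLOQ 5 ng/mL; values given as mean ± SD.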

[2] = test system: cyclin D1 in SKOV3 tumors; assay: Cyclin D1 in SKOV3 xenograft tumors; format: in vivo, mice; details: 60 mg/kg oral once daily, observed at 12 h
In short: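 Female athymic nude mice (Foxn1nu, 6–8 weeks) were given intraperitoneal SKOV3-luc cells, and tumours were confirmed after about 3 weeks. Dosing: 60 mg/kg oral, daily for 7 days, as a suspension in 30% Kolliphor HS 15 (6 mg/mL, 10 mL/kg); vehicle controls, n = 3. Tumours were taken after the last dose; archived 24-h single-dose tumours were also used. Lysate (5 µg protein) run in a total cyclin D1 sandwich ELISA in duplicate, read at OD 450 nm.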

ccK18 = ccK18 quantification in mouse plasma; format: in vivo, mice; details: single IV dose 10 mg/kg, 2–4 h after dosing; vehicle approx 700 U/L
[3] = single oral dose study, tumor-bearing mice; cited from earlier work
xenograft tumor models = details: 60 mg/kg QD; cited from earlier work
colorectal tumors = details: APCmin/+ mouse, cited from earlier work
[4] = animal models; cited from earlier work
[5] = 60 mg/kg oral once daily for seven days
[6] = 60 mg/kg oral once daily, at 1 h

CC1(C)CC(C)(C)c2cc(NC(=S)Nc3ccc([N+](=O)[O-])cc3)ccc2S1 [SHetA2]
maximum inhibition of cyclin D1 levels (cyclin D1 in A2780 cells): ~ 80% | cyclin D1 level restored, of baseline (cyclin D1 in SKOV3 cells; 24 h after drug removal, after 24 h exposure to 10 µM): over 80% | IC50 (cyclin D1 in SKOV3 cells; Homo sapiens, SK-OV-3, read-out: IC50 of cyclin D1 reduction): 4 to 5 µM | maximum inhibition of cyclin D1 levels (cyclin D1 in SKOV3 cells; SKOV3 cells, 24 h exposure, 1-15 µM, ELISA): ~ 70% | time at which cyclin D1 levels began to recover after drug removal (cyclin D1 in SKOV3 cells; after 24 h exposure to 10 µM, drug removed from culture medium): 4 h | cyclin D1 reduction / inhibition observed (cyclin D1 in SKOV3 cells; cancer cells (cell line not named at the place), dose-dependent): up to 70% | effect on total mortalin levels (mortalin): no effect | accumulation of the drug in plasma [1, 5]: No significant accumulation | mean trough concentrations in the plasma [1, 5]: 18.8 ± 6.6 ng/mL | peak tumor concentration [1, 6]: around 4,000 ng/ml | peak tumor concentration (equivalent) [1, 6]: ~ 10 µM | maximum reduction in cyclin D1 in tumor [2]: ~ 70% | peak plasma ccK18 level (ccK18): 913 U/L | elimination half-life [3]: 4.5 h | antitumor activity (xenograft tumor models): 40–60% | reduction of cyclin D1 in the tumors (colorectal tumors; 30 mg/kg QD): 50% | reduction of cyclin D1 in the tumors (colorectal tumors; 60 mg/kg QD): 90% | reduction of incidence of colorectal tumors (colorectal tumors; QD doses of 30 or 60 mg/kg): over 50% | adverse effects in genetic toxicology assays and toxicity tests [4]: no adverse effects observed
